Rows were chosen to be rich in hits. Some 2.6% of all compounds tested hit in one or more screens of this group.
GSIS activator – primary screen for activators of insulin secretion dependent on glucose, INS-1E cells, GLuc reporter luminescence. INS-1E GLuc reporter insulin secretion, 2-3 h. activation, % at 16.6 µM. 370,000 tested, 0.61% active;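 active = lowest replicate activation of at least 40%, so every replicate reaches that level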;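 also: 0% = median of neutral control wells and 100% = median of IBMX positive control wells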
miR-122 sensor – blocks miR-122 activity in Huh7 sensor cells; Huh7 miR-122 Renilla luciferase sensor, 48 h; neutral wells = 0, positive control = 100; activation (reporter increase), % at 12.5 µM; 340,000 tested, 0.3% active; AID 602342;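 active = mean replicate activation score at least 90 and every replicate individually at or above 90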;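 also: higher luciferase means less miR-122 activity so hits act as miR-122 inhibitors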
E-sel inducer – induces E-selectin expression in human endothelial cells. P16581. HUVEC E-selectin immunofluorescence imaging; normalized: neutral wells 0, TNF-alpha wells 100. activation, % at 7.58 µM. 260,000 tested, 0.37% active. AID 686992;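 active = mean E-selectin-positive cell signal at least 10% of the positive control, reached in at least 60% of replicates, without over 20% cell loss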
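Material: HUVEC primary endothelial cells; Amount: 3,000 cells per well; Dosing: single concentration; Medium: EGM-2 growth medium on 0.1% gelatin-coated wells; Read-out basis: percent E-selectin-positive cells; Signal: immunofluorescence imaging; Control set: TNF-alpha, DMSO.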
CFTR F508del cor – correctors of CFTR F508del function in bronchial epithelial cells; CFBE cells, YFP halide quenching; stimulated with forskolin plus potentiator P3; % fluorescence drop versus neutral controls; 350,000 tested, 0.36% active; activity (quench increase), % at 7.58 µM;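 active = mean added fluorescence quench of at least 8% versus neutral control, with both replicates also reaching 8%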;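 also: cells transiently co-express mutant CFTR-F508del with the halide-sensitive YFP; corrector assay measuring rescue of mutant channel to the surface after 24 h compound exposure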
ERAP1 inh – blocks human ERAP1 aminopeptidase activity; 340,000 tested, 0.15% active; AID 652197; inhibition, % at 10.7 µM; Q9NZ08; recombinant ERAP1, Leu-AMC fluorescence, 60 min;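 active = mean replicate inhibition of at least 30%, or all replicates individually reaching that 30% level; inactive = mean below 30% and not every replicate reaching it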;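 also: 0% = neutral control wells and 100% = L-leucinethiol positive control wells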
Target sequence (Q9NZ08 whole entry, looked up): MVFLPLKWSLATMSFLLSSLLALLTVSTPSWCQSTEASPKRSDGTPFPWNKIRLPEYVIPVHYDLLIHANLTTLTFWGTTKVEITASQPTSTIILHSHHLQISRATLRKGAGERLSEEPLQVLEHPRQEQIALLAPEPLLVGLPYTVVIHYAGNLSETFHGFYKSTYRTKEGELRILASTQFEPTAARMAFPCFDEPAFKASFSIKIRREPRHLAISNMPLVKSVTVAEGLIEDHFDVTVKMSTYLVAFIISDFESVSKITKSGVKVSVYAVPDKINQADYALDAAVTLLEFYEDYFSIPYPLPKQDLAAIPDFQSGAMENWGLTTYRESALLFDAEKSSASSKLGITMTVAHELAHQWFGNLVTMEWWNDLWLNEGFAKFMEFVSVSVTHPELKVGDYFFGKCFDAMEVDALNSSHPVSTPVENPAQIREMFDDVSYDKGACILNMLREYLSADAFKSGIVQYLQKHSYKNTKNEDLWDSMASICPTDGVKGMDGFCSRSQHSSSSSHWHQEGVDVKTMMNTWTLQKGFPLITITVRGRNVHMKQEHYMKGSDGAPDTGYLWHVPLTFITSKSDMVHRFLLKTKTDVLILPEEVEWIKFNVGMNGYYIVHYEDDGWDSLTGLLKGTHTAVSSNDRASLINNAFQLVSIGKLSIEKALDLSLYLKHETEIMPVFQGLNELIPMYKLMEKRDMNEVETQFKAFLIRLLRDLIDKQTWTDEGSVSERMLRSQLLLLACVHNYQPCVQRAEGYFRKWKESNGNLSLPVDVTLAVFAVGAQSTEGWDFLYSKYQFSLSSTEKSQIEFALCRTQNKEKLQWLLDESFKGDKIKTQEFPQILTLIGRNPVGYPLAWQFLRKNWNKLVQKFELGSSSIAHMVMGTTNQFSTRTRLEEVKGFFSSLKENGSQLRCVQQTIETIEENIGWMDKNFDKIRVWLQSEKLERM
DENV2 CPE rescue – DENV2-induced cell death inhibition; 350,000 tested, 1.7% active; CPE inhibition, % at 9.99 µM; DENV2-infected cells, cytopathic effect rescue, plate reader; in the data active = CPE inhibition above about 20%, passing the limit was not always enough; tested in BHK-21 cells;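 also: 0% = median of neutral control wells and 100% = median of positive control wells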
The depositor's hits bear a star; u = inconclusive; x = no result shown; [ ] = dose if it differs, or a comment.

SMILES	GSIS activator	miR-122 sensor	E-sel inducer	CFTR F508del cor	ERAP1 inh	DENV2 CPE rescue
C/C=C/c1ccc2c(c1)[C@@H]1[C@@H](CCN1S(=O)(=O)c1ccccc1C)[C@H](CO)N2	16	x	0	1	-1	12
COc1cc2c(cc1OC)C(Cc1ccc(O)cc1)N(C)CC2 (stereo not drawn)	40*	x	x	-1	2	-3
COc1cccc(C(=O)NN2CC(O)=C(c3nc4ccccc4s3)C2=N)c1	5	-1	x	1	-1	-4
C[C@H]1CN([C@@H](C)CO)C(=O)CCCn2cc(nn2)CO[C@H]1CN(C)Cc1ccc(C(=O)O)cc1	-4	x	0	2	3	25*
CCc1c(-c2ccc(Cl)cc2)ncn1Cc1cccc(-c2ccccc2)c1	-16	x	1	3	-2	-6
CCC(=O)N[C@H]1C=C[C@H](CC(=O)NCC2CC2)O[C@H]1CO	-11	x	0	1	0	20
Cc1ccc(C(=O)N/N=C/c2cc(Br)ccc2O)cn1	-10	x	0	12*	-1	11
COc1ccc(S(=O)(=O)N(C)C[C@@H]2Oc3ccc(NC(=O)Nc4ccc5c(c4)OCO5)cc3CC(=O)N([C@@H](C)CO)C[C@@H]2C)cc1	-3	-12[16.7 µM]	-13	0	-3	1
CC(C)C[C@@H](COCc1ccc(C(F)(F)F)cc1)N1CCN(C(=O)c2ccc(C(F)(F)F)cc2)CCC1=O	3	x	-2	9.6*	x	-13
CCCNC(=O)N1[C@H](CO)[C@@H](c2ccccc2)C12CN(C(=O)C1CCCCC1)C2	-1	x	0	-1	3	85*
C[C@@H]1CN([C@@H](C)CO)C(=O)c2cc(NC(=O)CCC(F)(F)F)ccc2O[C@@H]1CN(C)C(=O)Nc1ccccc1	0	44[16.7 µM]	0	-3	-1	26*
COc1ccc(CCN(C)C(=O)Cn2c(=O)oc3ccccc32)cc1OC	70*	1	x	1	0	-1
Cc1ccc(-c2cnc3cccnn23)cc1F	46*	7	0	1	18	-6
Cc1ccccc1-n1cnc2c(sc3nc(N4CCOCC4)c4c(c32)CCCC4)c1=O	-21	x	x	2	x	42*
COc1cc2cc(CCCOC(=O)c3cc(OC)c(OC)c(OC)c3)oc(=O)c2cc1OC	13	-7	0	3	x	-6
CCN(CC)S(=O)(=O)c1ccc(NC(=O)COC(=O)CNC(=O)C2CCCCC2)cc1	12	-5	0	-1	4	63*
O=C(NC1CCC1)[C@@H]1[C@@H](CO)[C@@H]2Cn3c(cccc3=O)[C@H]1N2CC1CCCC1	-1	x	0	3	1	u
COc1ccccc1NC(=O)CSc1nnc2ccc(-c3cccnc3)nn12	-6	36	6	3	1	-1
CN(C)C(=O)C[C@H]1C=C[C@@H](NC(=O)NC2CCCCC2)[C@@H](CO)O1	12	-8[16.7 µM]	1	-1	-4	-12
COc1ccc(NC(=O)Nc2ccc3c(c2)[C@@H]2C[C@H](CC(=O)N(C)C)O[C@@H](CO)[C@@H]2O3)cc1	2	-1[16.7 µM]	0	6	3	-4
O=C(c1ccccc1)c1c2c(cc3sc4ccccc4[n+]13)-c1cccc3cccc-2c13	-43	37	179*	x	x	x
C[C@H]1CN([C@@H](C)CO)C(=O)c2cc(NC(=O)Cn3cnnn3)ccc2O[C@H]1CN(C)Cc1ccc(C(=O)Nc2ccccc2N)cc1	2	-11[16.7 µM]	0	-1	-3	43*
O=C(Nc1nc2ccccc2n1Cc1ccc(Cl)cc1)c1ccco1	48*	x	x	x	x	x
COC(=O)C1=C(C(=O)OC)[C@@H]2Nc3ccccc3[C@@]23C[C@@H](C(=O)OC)N(C(=O)c2cccs2)C3=N1	-7	x	13	2	0	68*
CC(=O)Nc1ccc2c(c1)Cc1cc(N3C(=O)C=CC3=O)ccc1-2	39	0	0	-5	34*	-3
SMILES	GSIS activator	miR-122 sensor	E-sel inducer	CFTR F508del cor	ERAP1 inh	DENV2 CPE rescue
O=C(/C=C/Nc1ccccc1)c1ccc(Cl)cc1Cl	4	x	x	x	2	-3
Cc1ccc(Cn2c([N+](=O)[O-])cnc2C)cc1	-23	0	x	x	x	x
CCN(Cc1cc(OC)c(OC)c(OC)c1)S(=O)(=O)c1ccccc1Br	-3	x	0	4	x	2
C[C@@H]1CN([C@H](C)CO)C(=O)Cc2cc(NC(=O)Nc3ccc(F)cc3)ccc2O[C@@H]1CN(C)Cc1ccncc1	-19	-2[16.7 µM]	44*	-4	-1	1
Oc1ccccc1-c1cc(C(F)(F)C(F)F)nc(-c2ccccc2)n1	112*	x	x	x	x	x
C[C@@H]1CCCCO[C@@H](CN(C)C(=O)Nc2ccc3c(c2)OCO3)[C@H](C)CN([C@H](C)CO)C(=O)c2cc(NS(=O)(=O)c3ccc(Cl)cc3)ccc2O1	-38	-19[16.7 µM]	0	-2	-7	6
CNC[C@H]1Oc2ccc(N(C)C)cc2CC(=O)N(C)C[C@H]1C	-4	x	x	x	x	x
CN(C)CC(=O)N[C@@H]1CC[C@H](CCNC(=O)C2CCCCC2)O[C@@H]1CO	0	x	0	2	2	2
N#Cc1cccc(-c2ccc(C3[C@H]4CNC[C@@H]3N4C(=O)Nc3ccccc3F)cc2)c1 (stereo partly drawn)	-24	x	0	-1	-4	5
C[C@H](CO)N1C[C@H](C)[C@@H](CN(C)S(C)(=O)=O)Oc2ccc(NC(=O)C3CCCCC3)cc2CC1=O	15	-1[16.7 µM]	27*	1	3	18
CO[C@@H]1CN(C)C(=O)c2ccc(NC(=O)c3cnccn3)cc2OC[C@@H](C)N(CC2CC2)C[C@@H]1C	12	x	0	2	-3	-5
CCCCCCCOC(=O)C[N+](C)(C)CCOC1CC2CCC1(C)C2(C)C (stereo not drawn)	433*	x	x	1	11	5
CCCn1c(=S)[nH]c2cc(C(=O)NCc3ccccc3OC)ccc2c1=O	-8	-1	0	2	-1	2
Cc1noc(C)c1S(=O)(=O)Nc1ccc2c(c1)C(=O)N([C@H](C)CO)C[C@H](C)[C@@H](CN(C)Cc1ccc3c(c1)OCO3)O2	1	-8[16.7 µM]	1	1	1	9

Screens (PubChem BioAssay)
